These results are taken from paper PMC12350853 (Discover Nano, 2025).

Entries after “also recorded” stand apart in the source; their conditions may differ.

The conditions of data set [1]: cited from earlier work.
Data set [2] concerns liver. As to the kind of experiment: Liver histopathology and semi-quantitative damage score. The format is in vivo, rat. In outline: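 Male Wistar rats received free or Fe–Co MOF-loaded test compound at 0.4 or 0.8 mg/kg i.v., ten doses 72 h apart. Fixed liver was ethanol-dehydrated, xylene-cleared, paraffin-embedded, microtome-sectioned and H&E-stained. Two specialists scored blindly on a 1–4 scale, and also rated pyknotic nuclei, inflammatory infiltration, bleeding and necrosis each 0–3. Results are mean ± SD.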

Data set [3] deals with kidney. In words: Kidney histopathology and semi-quantitative damage score. It is filed as in vivo, rat. As to conditions: for kidney histopathological findings: Masson trichrome. In outline: (§1)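 Fifty male adult Wistar rats were split into five groups (23–24 °C, 12 h light/dark). Test compound, free or loaded in Fe–Co MOF, was given at 0.4 or 0.8 mg/kg i.v., ten injections at 72 h intervals. Rats were euthanised with pentobarbital sodium 200 mg/kg. H&E sections were scored 1 (normal) to 4 (severe) against organ-specific lesion criteria, blinded, by two specialists.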

Data set [4] concerns liver. In words: Liver MDA level. The format is in vivo, rat. The following applies: dose not given. In outline: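 After ten i.v. injections 72 h apart of free or Fe–Co MOF-loaded test compound (0.4 or 0.8 mg/kg) in male Wistar rats, liver malondialdehyde was measured by a modified literature method. Assays were repeated three times. Results are mean ± SD, compared by ANOVA with post hoc test.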

Data set [5] relates to heart. As to the kind of experiment: Heart histopathology and semi-quantitative damage score. It is filed as in vivo, rat. As to conditions: for heart histopathological findings: H&E. In outline: as §1
The subject of data set [6] is testis. As to the kind of experiment: Testis histopathology and semi-quantitative damage score. It is filed as in vivo, rat. As to conditions: for Testis damage score (TDS): scale 1 normal to 4 severe, mean ± SD. In outline:
as §1

For data set [7], the system named is male adult Wistar rats. In words: Serum biochemical parameters after repeated intravenous injection. The format is in vivo, rat. The following applies: ten injections at 72-hour intervals, vs control. In outline:
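Male adult Wistar rats (five groups, ten per group) received free or Fe–Co MOF-loaded test compound i.v. at 0.4 or 0.8 mg/kg, ten injections every 72 h. Retro-orbital blood was centrifuged immediately at 5,000 rpm for 10 min. AST, ALT, BUN and creatinine were run on an autoanalyzer with commercial kits. Results are mean ± SD, tested by ANOVA with post hoc comparison against control.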

[8] abbreviates: 0.4 mg/kg i.v., scale 1 normal to 4 severe, mean ± SD.

Consider `CC(C)C[C@H](NC(=O)[C@H](CCc1ccccc1)NC(=O)CN1CCOCC1)C(=O)N[C@@H](Cc1ccccc1)C(=O)N[C@@H](CC(C)C)C(=O)[C@@]1(C)CO1` [CFZ, Carfilzomib], for which, in data set [1], the half-life is ~ 30 min. Besides, the liver histopathological findings result is “normal liver appearance” in data set [2] (0.4 mg/kg i.v.); “necrosis, inflammatory cell accumulation, and disarray of hepatic cords” in data set [2] (0.8 mg/kg i.v.). Moreover, the “Liver damage score (LDS)” value in data set [2] (setting [8]) was determined as 1.6 ± 0.51. Moreover, the kidney histopathological findings result was “normal proximal and distal tubules with normal-sized nuclei” in data set [3] (0.4 mg/kg i.v.); “glomerulosclerosis characterized by swollen lining epithelium and narrowing of the proximal tubule lumen” in data set [3] (0.8 mg/kg i.v.). Besides, in data set [3] (setting [8]), the “Renal damage score (RDS)” value is reported as 1.5 ± 0.75. For the same compound, the liver lipid peroxidation entry in data set [4] is “significant increase”. Also, the heart histopathological findings result in data set [5] (0.4 mg/kg i.v.) was “mild inflammatory cell infiltration”; in data set [5] (0.8 mg/kg i.v., listed as free Carfilzomib), “inflammatory cell infiltration, bleeding, and necrosis; also recorded: severe necrosis”. Besides, the “Heart damage score (HDS)” value in data set [5] (setting [8]) is 1.25 ± 0.46. Further, the “cardiotoxicity by histopathological data” value in data set [5] (overall statement) is given as “severe cardiotoxicity”. Besides, the testis histopathological findings result in data set [6] (0.4 mg/kg i.v.) was “no evidence of inflammation, necrosis, or cellular infiltrates”; in data set [6] (0.8 mg/kg i.v.), “multinucleated giant Sertoli cells”. Further, the results for the “Testis damage score (TDS)” value in data set [6] (0.4 mg/kg i.v.) and in data set [6] (0.8 mg/kg i.v.) were 1.2 ± 0.4 and 1.42 ± 0.53, respectively. The figures for the serum creatinine levels result in data set [7] (0.4 mg/kg i.v.) and in data set [7] (0.8 mg/kg i.v.) were “elevation was not observed” and “higher serum creatinine levels”, respectively. Also, in data set [7] (0.8 mg/kg i.v.), the ALT levels result is reported as “significantly increased”. The “serum AST levels” value in data set [7] (0.8 mg/kg i.v.) is reported as “Significant elevation”. Besides, the “serum BUN levels” value in data set [7] (0.8 mg/kg i.v.) is reported as “no significant effect”.
